Compound activity (PubChem BioAssay)
V-ATPase pHluor: regulators of yeast V-ATPase proton pumping, primary screen, pHLuorin cytosolic pH fluorescence | S. cerevisiae | response, % at 10 µM | 0.37% of 350,000 active | AID 504577, 2011; in the data active = response mostly above about 7.3%, no sharp cut-off; inactive = mostly below about 5.4%; note: actives read high
HIF act: HIF pathway transcriptional activators, primary screen, cell-based, U2OS HRE-luciferase, luminescence; 0.32% of 300,000 active; activation, % at 7.5 µM (by protocol); U2OS HRE-luciferase reporter; normalized: DMSO 0%, desferrioxamine 100%;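 active = mean activation of at least 10% of the iron chelator positive control signal, with at least half of replicates also reaching 10%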
T cruzi repl: inhibitors of intracellular T. cruzi growth, primary screen, luminescence, NIH3T3 host cells. inhibition, % (no concentration beside the values). T. cruzi beta-gal in NIH3T3, 90 h. AID 1885, 2009. 1.4% of 300,000 active;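 active = mean inhibition across valid replicates above about 55%, limit read from the data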;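 note: signal also drops with host cell toxicity which is not excluded here; higher percent means less beta-gal luminescence so fewer parasites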
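System: mouse NIH/3T3 fibroblasts infected with β-gal-expressing T. cruzi Tulahuen C4 / Input: NIH/3T3 cells, 5,000 per well / Buffer or medium: Low-serum DMEM with 2% FBS / Probe or stimulus: 5000 reporter trypomastigotes per well / Schedule: ≥90 h infection period, 3 h prior cell attachment / Measured by: GalScreen luminescence, 60 min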
CendR NRP1 mod: modulators of CendR peptide binding to NRP-1, primary screen, biochemical, fluorescence polarization, uHTS; 0.85% of 360,000 active; FAM-RPARPAR peptide binding to NRP-1; inhibition, % at 25 µM; Neuropilin-1 (Homo sapiens), O14786;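 active = inhibition or corrected inhibition above about 18%, plus a signal ratio from 0.5 to 1.5, limit read from the data, passing the limit was not always enough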
Target sequence (O14786 whole entry, looked up): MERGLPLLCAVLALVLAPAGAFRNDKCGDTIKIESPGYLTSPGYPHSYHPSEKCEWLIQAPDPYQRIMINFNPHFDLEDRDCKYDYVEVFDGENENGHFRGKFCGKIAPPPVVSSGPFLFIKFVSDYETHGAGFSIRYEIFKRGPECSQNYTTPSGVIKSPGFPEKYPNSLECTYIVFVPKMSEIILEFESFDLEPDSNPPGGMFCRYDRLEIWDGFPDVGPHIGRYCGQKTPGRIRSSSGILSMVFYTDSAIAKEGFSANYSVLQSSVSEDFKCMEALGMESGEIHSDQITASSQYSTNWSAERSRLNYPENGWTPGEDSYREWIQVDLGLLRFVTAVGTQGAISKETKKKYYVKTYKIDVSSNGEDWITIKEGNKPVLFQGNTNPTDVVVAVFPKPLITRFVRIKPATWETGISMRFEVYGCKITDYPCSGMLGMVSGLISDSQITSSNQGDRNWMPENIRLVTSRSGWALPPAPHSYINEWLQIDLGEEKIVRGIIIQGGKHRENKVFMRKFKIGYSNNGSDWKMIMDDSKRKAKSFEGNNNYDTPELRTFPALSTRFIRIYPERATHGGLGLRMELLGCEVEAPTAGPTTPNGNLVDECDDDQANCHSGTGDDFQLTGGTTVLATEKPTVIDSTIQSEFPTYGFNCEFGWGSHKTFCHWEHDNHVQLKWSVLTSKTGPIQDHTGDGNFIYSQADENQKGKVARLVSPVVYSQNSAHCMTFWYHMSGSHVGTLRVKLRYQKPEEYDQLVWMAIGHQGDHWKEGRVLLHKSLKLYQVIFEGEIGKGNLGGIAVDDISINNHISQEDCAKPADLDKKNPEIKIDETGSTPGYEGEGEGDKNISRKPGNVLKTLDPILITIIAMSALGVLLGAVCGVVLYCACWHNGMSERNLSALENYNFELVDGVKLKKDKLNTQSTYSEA
AI-2 QS modul: Vibrio harveyi AI-2 quorum sensing modulators, primary screen, JMH597 strain, luminescence/OD600 ratio; activity change, % at 7.5 µM; AID 2094, 2009; Vibrio harveyi JMH597 AI-2 luminescence/OD600 ratio, 9 h; hits give low values; strain lacks LuxN and CqsS sensors; 0 = neutral-control median; 0.4% of 300,000 active; in the data active = activity change below about -75%, passing the limit was not always enough;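 note: luminescence divided by OD600 gain over 9 h not by final OD600 alone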
Yeast superoxide: reduction of superoxide in aged yeast, primary screen, HTS. AID 2690, 2010. superoxide response (% of plate mean), % at 10 µM. S. cerevisiae aged cells, superoxide DHE fluorescence; hits give low values. 0.18% of 330,000 active;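 active = superoxide response under a set limit, about three screen SD below normal, cut at about 65% in these data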;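 note: yeast aged for seven days with compound at 30 °C before DHE staining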
Each line names hits and unclear results; the compound was inactive in the other large screens. An excerpt weighted towards active compounds, which were near 3% of everything screened.

O=C(Cc1ccc(Cl)cc1)NCC(=O)N1CCC2(CC1)NCCc1[nH]cnc12	none (no result: HIF act, T cruzi repl, AI-2 QS modul, Yeast superoxide)
Cc1ccc(Nc2nc(-c3sc(C)nc3C)cs2)cc1	none
CN(N)c1nc(-c2ccccc2)nnc1C(F)(F)F	CendR NRP1 mod 34.1
CCCn1nc([N+](=O)[O-])c(C(C#N)c2nc3ccccc3o2)c(Cl)c1=O (stereo unspecified)	none
Cc1ccc(NC(=O)c2ccc(OC(=O)c3ccco3)cc2)cc1	none
c1ccc(CN2CCN(Cc3c[nH]c4ccccc34)CC2)cc1	T cruzi repl 60
CC(C)CC(=O)N1CCN(C(=O)c2ccco2)CC1	none
CCOC(=O)CSC1=NC(=O)/C(=C\c2ccc(Cl)cc2)S1	V-ATPase pHluor 11
CC(C)(C)c1ccc(C(=O)c2cn[nH]c2-c2ccccc2O)cc1	AI-2 QS modul -91.7
O=C(CCC(=O)c1ccc(F)cc1)Nc1cccc(C(F)(F)F)c1	AI-2 QS modul -78
Cc1nc2ncnn2c(N2CCN(C(=O)c3cccc(F)c3)CC2)c1C	CendR NRP1 mod 26
N#CC(c1ccccn1)c1ncc(C(F)(F)F)cc1Cl (stereo unspecified)	none
O=C(NCc1nc2ccccc2[nH]1)c1c(F)c(F)c(F)c(F)c1F	HIF act 74
COc1ccc(OC)c(-c2nnc(SCC(=O)N3CCCc4ccccc43)o2)c1	none
COC(=O)CN1C(=O)C(O)(CC(=O)c2ccccc2)c2ccccc21 (stereo unspecified)	none
COc1ccc(C2C(C#N)=C(N)Oc3cc(C)[nH]c(=O)c32)cc1OC (stereo unspecified)	none
CC(=O)Cn1c(=O)c2c(nc3n2CCCN3Cc2ccccc2)n(C)c1=O	HIF act 35.1
COc1ccc(C2=NN(C(=O)c3cccs3)C(c3ccccc3OC)C2)cc1OC (stereo unspecified)	none
Cc1cc(NC(=O)CCC(=O)NNC(=O)c2ccc(C(C)(C)C)cc2)no1	CendR NRP1 mod 35.7
COC(=O)c1sc2ccccc2c1NC(=O)c1cccs1	none (no result: HIF act)
CCCC(=O)NC(c1ccc(C(C)C)cc1)c1ccc2cccnc2c1O (stereo unspecified)	HIF act 119, T cruzi repl 57
COCCN(C(=O)CNC(=O)c1cccs1)C(C(=O)NC1CCCC1)c1cccs1 (stereo unspecified)	CendR NRP1 mod 19.4
Nc1ncnc2c1ncn2C1OC(CO)C2OC21 (stereo unspecified)	CendR NRP1 mod 24 (no result: V-ATPase pHluor, HIF act, T cruzi repl, AI-2 QS modul, Yeast superoxide)
COc1ccc(CNC(=O)CN(CC2CCCO2)C(=O)CNS(=O)(=O)c2ccc(C)cc2)cc1 (stereo unspecified)	HIF act 27
COc1cccc(CN2CCC(n3nccc3NC(=O)CCCc3ccccc3)CC2)c1	AI-2 QS modul -81
O=C(Nc1cccc(S(=O)(=O)N2CCCCC2)c1)c1ccc([N+](=O)[O-])o1	CendR NRP1 mod 35.9
Cc1cc(NC(=O)C(C)SCC(=O)OC(C)C(=O)Nc2ccc(F)cc2Cl)no1 (stereo unspecified)	none
O=C(CCC(=O)c1cccs1)Nc1ccc(F)c(F)c1F	none
O=c1[nH][nH]c2c1C(c1cccc(C(F)(F)F)c1)OC(CCc1ccccc1)C2 (stereo unspecified)	none (no result: V-ATPase pHluor, HIF act, T cruzi repl, AI-2 QS modul, Yeast superoxide)
O=c1oc2ccccc2n1Cc1ccccc1	none
Cc1nc(C)n(C(C)CNC(=O)c2ccccc2)n1 (stereo unspecified)	none
CO[C@H]1C=CO[C@@]2(C)Oc3c(C)c(O)c4c(O)c(c5c(nc6cc(C)ccn65)c4c3C2=O)NC(=O)C(C)=CC=C[C@H](C)[C@H](O)[C@@H](C)[C@@H](O)[C@@H](C)[C@H](OC(C)=O)[C@@H]1C	AI-2 QS modul -219 (no result: V-ATPase pHluor, CendR NRP1 mod, Yeast superoxide)
CN(C)CCN(Cc1ccco1)C(=O)c1cc2c(Cl)nc3ccccc3c2s1	T cruzi repl 63
CCOC(=O)C1=C(CSc2nccn2C)NC(=O)NC1c1ccc2c(c1)OCO2 (stereo unspecified)	none
O=C(NNC(=O)c1ccc(NC(=O)c2ccccc2)cc1)Nc1ccccc1	none
CC(C)Cn1c(N)c(C(=O)CSc2nc3ccccc3c(=O)n2CCCN2CCOCC2)c(=O)n(C)c1=O	T cruzi repl 55 (no result: V-ATPase pHluor, CendR NRP1 mod)
CSc1cnc2c(=O)[nH]c(=O)n(C)c2n1	CendR NRP1 mod 27
CCCCNC(=O)c1cc(-c2ccc(F)cc2)on1	HIF act 41
CCN(CC)C(=O)CSc1nnc2nnc3cc(Cl)ccc3n12	T cruzi repl 58.9
COc1cc2c(cc1OC)C(c1ccccc1)N(C(=O)CCl)CC2 (stereo unspecified)	none
CCCCC(C(=O)O)C(C)CC(=O)Nc1ccn(-c2ccccc2)n1 (stereo unspecified)	CendR NRP1 mod 45
Cc1cccc(CSCCNC(=O)CN2C(=O)c3ccccc3S2(=O)=O)c1	none
CCCc1nnc(NC(=O)CS(=O)(=O)c2ccccc2)s1	none
COc1ccc(-c2nc(CN3CCC(C(=O)NC4CCCc5ccccc54)CC3)c(C)o2)cc1OC (stereo unspecified)	V-ATPase pHluor 13.4 (no result: HIF act, T cruzi repl, AI-2 QS modul, Yeast superoxide)
COc1cccc(NC(=O)COC(=O)c2c3c(nc4ccccc24)CCC(C)C3)c1 (stereo unspecified)	T cruzi repl 73
CC(C)(C)c1ccc(C2CC2C(=O)N/N=C\c2ccc[nH]2)cc1 (stereo unspecified)	T cruzi repl 60
Cc1ccc(-n2nc(C(=O)NN)c(C)c(C#N)c2=O)cc1Cl	none
CCCN1CCN(CCCNC(=O)c2cc3c(=O)oc4ccc(C)cc4c3s2)CC1	none
O=C(Nc1cc(S(=O)(=O)Nc2ccc(Cl)cc2)ccc1N1CCCCC1)c1ccc(F)cc1	none
C=CCC(=O)N1CCC(n2nccc2NC(=O)CCOc2ccccc2)CC1	CendR NRP1 mod 28
COc1ccc2c(ccc[n+]2CC(=O)c2ccc(C)cc2)c1	none
COc1ccc(NC(=O)CC2C(=O)N(CCc3ccccc3)C(=S)N2Cc2cccnc2)cc1 (stereo unspecified)	T cruzi repl 63
COc1ccc(NS(=O)(=O)c2ccc3c(c2)CCC(=O)N3)cc1O	none (no result: HIF act, T cruzi repl, AI-2 QS modul, Yeast superoxide)
CCN(CC(O)CON=C1c2ccccc2-c2ccccc21)S(=O)(=O)c1ccc(C)cc1 (stereo unspecified)	T cruzi repl 62 (no result: HIF act)
COc1ccc2cc1Oc1ccc(cc1)CC1c3c(cc(OC)c4c3Oc3cc5c(cc3O4)CCNC5C2)CCN1C (stereo unspecified)	T cruzi repl 66
Cc1ccc(O)c(-c2[nH]ncc2C(=O)c2ccc(Br)cc2)c1	none
O=C(NCC(c1cccnc1)N1CCN(c2ccccc2F)CC1)OCc1ccccc1 (stereo unspecified)	T cruzi repl 56
CCOC(=O)CN1CC23C=CC(O2)C(C(=O)O)C3C1=O (stereo unspecified)	none
O=C1C=CC(=O)N1CCNc1ncc(C(F)(F)F)cc1Cl	V-ATPase pHluor 13.4, T cruzi repl 56.6 (no result: Yeast superoxide)
COC(=O)c1nc2n(n1)C(c1ccc(OC)c(OC)c1OC)C1=C(CCCC1=O)N2 (stereo unspecified)	CendR NRP1 mod 18
